Three compounds from ChEMBL document CHEMBL4673180, “Synthesis of quinone imine and sulphur-containing compounds with antitumor and trypanocidal activities: redox and biological implications” (RSC Med Chem, 2020) can be followed below.

Data set [1] relates to Trypanosoma cruzi. As to the kind of experiment: Antitrypanosomal activity against Trypanosoma cruzi Y strain bloodstream trypomastigotes assessed as lysis of parasite in presence of 5 % mouse blood incubated for 24 hrs by Neubauer chamber method. The format is functional, organism-based. The method in brief:
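Y strain bloodstream trypomastigotes came from infected albino mice at peak parasitaemia, purified by differential centrifugation, in RPMI at 10^7 cells/mL with 10% mouse blood. They were mixed 1:1 with compound at twice the final concentration (5% blood final), 24 h at 4 °C, with DMSO ≤0.4% final. Neubauer chamber counting; IC50 is 50% lysis; at least three independent experiments.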

Data set [2] is described as follows: Cytotoxicity against albino Swiss mouse peritoneal macrophages assessed as reduction in cell viability incubated for 24 hrs by Presto blue assay. The format is tissue-based, Macrophage. As to conditions: read-out: LC50. The method in brief:
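Primary peritoneal macrophages from Albino Swiss mice were seeded at 2.5 × 10^4 cells per well in RPMI-1640 (pH 7.2, 10% FBS, 2 mM glutamine) and grown 24 h at 37 °C. They were then treated 24 h at 37 °C with compound from DMSO stock (final DMSO ≤0.4%).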

Data set [3] is described as follows: Selectivity index, ratio of LC50 for cytotoxicity against albino Swiss mouse peritoneal macrophages to IC50 for Antitrypanosomal activity against Trypanosoma cruzi Y strain bloodstream trypomastigotes assessed as lysis of parasite in presence of 5 % mouse blood. The format is toxicity. The method in brief:
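Y-strain bloodstream trypomastigotes came from infected albino mice at peak parasitaemia and were purified by differential centrifugation. They were resuspended at 10^7/mL in RPMI with 10% mouse blood and mixed 1:1 with compound at twice the final concentration (DMSO ≤0.4%). Incubation was 24 h at 4 °C (5% blood per footnote).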

Data set [4] concerns Trypanosoma cruzi. In words: Antitrypanosomal activity against Trypanosoma cruzi Y strain bloodstream trypomastigotes assessed as lysis of parasite in absence of mouse blood incubated for 24 hrs by Neubauer chamber method. The format is functional, organism-based. In outline:
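T. cruzi Y strain bloodstream trypomastigotes came from infected albino mice at peak parasitaemia and were purified by differential centrifugation. They were exposed to compounds for 24 h at 37 °C without blood. Parasites were counted in a Neubauer chamber, and IC50 is the concentration lysing 50% of parasites. Values are mean ± SD of at least three independent experiments.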

A short description of data set [5]: Selectivity index, ratio of LC50 for cytotoxicity against albino Swiss mouse peritoneal macrophages to IC50 for Antitrypanosomal activity against Trypanosoma cruzi Y strain bloodstream trypomastigotes assessed as lysis of parasite in absence of mouse blood. The format is toxicity. In outline:
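Y-strain bloodstream trypomastigotes came from infected albino mice at peak parasitaemia and were purified by differential centrifugation into RPMI. They were exposed 24 h at 37 °C without blood to compound (DMSO ≤0.4%).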

For the next data set, the system named is HCT-116. In words: Cytotoxicity against human HCT-116 cells assessed as reduction in cell viability after 72 hrs by MTT assay. The format is functional, cell-based. As to conditions: HCT-116, 72 h. The method in brief: (§1)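 Cells were grown in medium with 10% FBS, 2 mM L-glutamine, penicillin and streptomycin at 37 °C, 5% CO2. Seeding per well was 0.1 × 10^6 for leukaemia, PC3, L929 and NCI-H460, and 0.7 × 10^5 for HCT-116. Compounds in DMSO (0.1% final) were applied for 72 h. MTT (0.5 mg/mL) was added for 3 h, formazan dissolved in DMSO, and absorbance read at 550 nm. IC50 by nonlinear regression; three independent experiments in triplicate.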
On the technique in general: Tetrazolium assays rely on reduction of a dye to a coloured formazan, in cell work by metabolically active cells.

The subject of a further data set is NCI-H460. In words: Cytotoxicity against human NCI-H460 cells assessed as reduction in cell viability after 72 hrs by MTT assay. As to conditions: NCI-H460, 72 h. The format is functional, cell-based. The method in brief: (§2)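 Cells were grown in medium with 10% FBS, 2 mM L-glutamine, penicillin and streptomycin at 37 °C, 5% CO2. Compounds in DMSO (0.1% final) were applied for 72 h. MTT (0.5 mg/mL) was added for 3 h, formazan dissolved in DMSO, and absorbance read at 550 nm. IC50 by nonlinear regression; three independent experiments in triplicate.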

In the next data set the test system is PC-3. In words: Cytotoxicity against human PC-3 cells assessed as reduction in cell viability after 72 hrs by MTT assay. The format is functional, cell-based. As to conditions: PC-3, 72 h. The method in brief: as §1
For another data set, the system named is HL-60. In words: Cytotoxicity against human HL-60 cells assessed as reduction in cell viability after 72 hrs by MTT assay. The format is functional, cell-based. Particulars: HL-60, 72 h. In outline: as §2
The test system of data set [6] is K562. In words: Cytotoxicity against human K562 cells assessed as reduction in cell viability after 72 hrs by MTT assay. The format is functional, cell-based. As to conditions: K562, 72 h. The method in brief:
as §1

A short description of data set [7]: Cytotoxicity against human Lucena1 cells assessed as reduction in cell viability after 72 hrs by MTT assay. Particulars: Lucena 1, 72 h. The format is functional, cell-based. The method in brief:
as §1

For another data set, the system named is L929. As to the kind of experiment: Cytotoxicity against mouse L929 cells assessed as reduction in cell viability after 72 hrs by MTT assay. The format is cell-based. Particulars: L929, 72 h. In outline:
as §1

The nature of data set [8]: Selectivity index, ratio of IC50 for mouse L929 cells to IC50 for human HCT116 cells after 72 hrs by MTT assay. The format is toxicity. As to conditions: L929 cells versus HCT116 cells, read-out: Ratio IC50. In outline: (§3)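 Both cell types were kept in medium with 10% FBS, 2 mM L-glutamine and penicillin/streptomycin at 37 °C, 5% CO2. Seeding was 0.7 × 10^5 cells per well for HCT-116, 0.1 × 10^6 for the other lines. Cells got compound in DMSO (0.1% final) for 72 h, then 0.5 mg/mL MTT for 3 h, with formazan read at 550 nm. IC50 came from nonlinear regression over three independent experiments in triplicate. SI is the L929 IC50 divided by the cancer-line IC50.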

A short description of data set [9]: Selectivity index, ratio of IC50 for mouse L929 cells to IC50 for human NCI-H460 cells after 72 hrs by MTT assay. The format is toxicity. As to conditions: L929 cells versus NCI-H460 cells, read-out: Ratio IC50. In outline:
as §3

A short description of data set [10]: Selectivity index, ratio of IC50 for mouse L929 cells to IC50 for human PC3 cells after 72 hrs by MTT assay. The format is toxicity. As to conditions: L929 cells versus PC3 cells, read-out: Ratio IC50. The method in brief: as §3
A short description of data set [11]: Selectivity index, ratio of IC50 for mouse L929 cells to IC50 for human HL-60cells after 72 hrs by MTT assay. Particulars: L929 cells versus HL-60 cells, read-out: Ratio IC50. The format is toxicity. In outline:
as §3

A short description of data set [12]: Selectivity index, ratio of IC50 for mouse L929 cells to IC50 for human K-562 cells after 72 hrs by MTT assay. The format is toxicity. As to conditions: L929 cells versus K-562 cells, read-out: Ratio IC50. In outline: as §3
The nature of data set [13]: Selectivity index, ratio of IC50 for mouse L929 cells to IC50 for human Lucena1 cells after 72 hrs by MTT assay. The method in brief: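 Selectivity index is the ratio of IC50 in murine L929 fibroblasts to IC50 in Lucena 1 cells, each measured by 72 h MTT assay (absorbance 550 nm). IC50 values came from nonlinear regression of three independent experiments in triplicate.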

For data set [14], the system named is K562. In words: Induction of reactive oxygen species generation in human K562 cells at 40 uM measured after 1 hr by H2DCFDA probe-based flow cytometry. The format is functional, cell-based. The method in brief:
(§4)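 K-562 cells were pre-loaded with 10 μM CM-H2DCFDA for 1 h in the dark at 37 °C/5% CO2, washed with PBS, then incubated with compound in fresh medium for 1 or 3 h. Cells were resuspended in PBS with 1 μg/mL propidium iodide and analysed by flow cytometry on ice. DCF fluorescence (ex 490/em 525 nm) was read in PI-negative cells, 10 000 events per sample. Menadione 20 μM and H2O2 150 μM were positive controls. Mean ± SEM of three independent experiments.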
(In general: Flow cytometry measures light scatter and fluorescence of single cells or particles in a stream.)

The subject of data set [15] is K562. As to the kind of experiment: Induction of reactive oxygen species generation in human K562 cells at 40 uM measured after 3 hr by H2DCFDA probe-based flow cytometry. The format is functional, cell-based. The method in brief:
as §4

Calls of active or inactive are those of the source. The rule behind the calls is not given here.

Turning to `O=C1C=C(Sc2ccccc2)c2ccccc2C1=O`, the IC50 (commonly the concentration that gives 50% inhibition) in the data set with Trypanosoma cruzi [1] is 24.3 µM; with Trypanosoma cruzi [4], 1.3 µM; with HCT-116 it was 12.8 µM; with NCI-H460 it was above 20 µM; in the data set with PC-3, above 20 µM; in the data set with HL-60, 6.08 µM. In addition, the IC50 with K562 [6] was 15.7 µM; in data set [7], 15.6 µM; in the data set with L929 it was above 20 µM. In addition, the CC50 at 24 h in [2] worked out at 36.9 µM. The selectivity ratio came out at 1.52 in data set [3] and 28.4 in data set [5]. Besides, the selectivity ratio at 72 h in data set [8] came to 2.2; in data set [9], 0.7; in [10] it was 0.7; in data set [11], 4.6; in data set [12] it was 1.8. Further, the “Ratio IC50” value in [13] is 1.8. The outcome in the data set on K562 [14] and in the data set on K562 [15] was Active.
`C#CCOC1=C/C(=N\c2ccc(Cl)cc2)c2ccccc2C1=O`: the IC50 in the data set with HCT-116 is 18.9 µM; in the data set on NCI-H460, 16.2 µM; with PC-3, 14.6 µM; in the data set with HL-60, 11 µM; in the data set on K562 [6] it was 12.8 µM; in [7], 16.4 µM. Besides, in the data set on L929, the IC50 was above 20 µM. The selectivity ratio at 72 h stood at 1.6 in data set [8]; 1.9 in [9]; 2.1 in [10]; 2.8 in [11]; 2.4 in [12]. Besides, the “Ratio IC50” value in data set [13] is on record as 1.9. In addition, the result in the data set with K562 [15] was Active.
As for `Cc1ccc(S(=O)(=O)n2cc(COC3=C/C(=N\c4ccc(Br)cc4)c4ccccc4C3=O)nn2)cc1`, the IC50 in the data set with Trypanosoma cruzi [1] was above 500 µM; with HCT-116 it was 9.25 µM; in the data set on NCI-H460 it was 9.41 µM; in the data set on PC-3, 3.41 µM; in the data set on HL-60, 4.22 µM; in the data set on K562 [6], 5.4 µM. For the same compound, the figures for the 50% inhibitory concentration (IC50) (in data set [7]; in the data set on L929) were 3.32 µM and above 17.8 µM, respectively. In addition, the CC50 at 24 h in [2] was above 100 µM. For the same compound, the selectivity ratio at 72 h in [8] was 1.9; in data set [9], 1.9; in data set [10], 5.2; in data set [11], 4.2; in [12], 3.3. For the same compound, the “Ratio IC50” value in [13] was 5.3. The result with K562 [15] was Active.
